# Experiments:
# [1] = Cytotoxicity against mouse L929 cells assessed as cell viability up to 150 uM; format: cell-based; settings: read-out: Activity
# L929 [2] = assay: Antiinflammatory activity against mouse L929 cells assessed as inhibition of LPS-induced TNFalpha production after 48 hrs; format: functional, cell-based
# Summary of the method: (§1)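 Mouse L929 fibroblasts were stimulated with lipopolysaccharide and exposed to compounds at 15.62 µM and 125 µM. TNFα was quantified in culture supernatants in pg/mL and expressed as percent decrease versus stimulated cells. Thalidomide served as the reference control.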
# Mus musculus = assay: Antinociceptive effect in mouse assessed as inhibition of acetic acid-induced abdominal constriction at 100 uM/kg, po; format: functional, Abdomen
# L929 [3] = assay: Antiinflammatory activity against mouse L929 cells assessed as inhibition of LPS-induced TNFalpha production at 125 uM after 48 hrs; format: functional; settings: L929, 48 h; summary of the method: as §1
# L929 [4] = assay: Antiinflammatory activity against mouse L929 cells assessed as inhibition of LPS-induced TNFalpha production at 15.625 uM after 48 hrs; format: functional; settings: L929, 48 h; summary of the method: as §1
# Salmonella typhimurium [5] = assay: Genotoxicity in Salmonella typhimurium TA100 at 1.25 ug/plate assessed as number of revertants per plate in presence of S9 liver extract (reference value: 128.9 +/- 7.3 no unit); format: toxicity, organism-based, Liver S9 fraction; settings: salmonella enterica subsp. enterica serovar typhimurium
# Mycobacterium leprae = assay: Antimycobacterial activity against Mycobacterium leprae inoculated in mouse model assessed as mean number of bacilli at 200 mg/kg, po 5 days/week for 4 weeks (reference value: 3.56 x 10^6 cells); format: functional
# Salmonella typhimurium [6] = assay: Genotoxicity in Salmonella typhimurium TA102 assessed as mutagenic index at 32 umol/plate in presence of S9 liver extract; format: toxicity, organism-based, Liver S9 fraction; settings: salmonella enterica subsp. enterica serovar typhimurium
# Salmonella typhimurium [7] = assay: Genotoxicity in Salmonella typhimurium TA100 assessed as mutagenic index at 4 umol/plate in presence of S9 liver extract; format: toxicity, organism-based, Liver S9 fraction; settings: salmonella enterica subsp. enterica serovar typhimurium
# Salmonella typhimurium [8] = assay: Genotoxicity in Salmonella typhimurium TA102 assessed as mutagenic index at 2 umol/plate; format: toxicity, organism-based; settings: salmonella enterica subsp. enterica serovar typhimurium
# Salmonella typhimurium [9] = assay: Genotoxicity in Salmonella typhimurium TA100 assessed as mutagenic index at 32 umol/plate; format: toxicity, organism-based; settings: salmonella enterica subsp. enterica serovar typhimurium
# Salmonella typhimurium [10] = assay: Genotoxicity in Salmonella typhimurium TA102 assessed as mutagenic index at 4 umol/plate; format: toxicity, organism-based; settings: salmonella enterica subsp. enterica serovar typhimurium
# Salmonella typhimurium [11] = assay: Genotoxicity in Salmonella typhimurium TA100 assessed as mutagenic index at 8 umol/plate; format: toxicity, organism-based; settings: salmonella enterica subsp. enterica serovar typhimurium
# Salmonella typhimurium [12] = assay: Genotoxicity in Salmonella typhimurium TA100 assessed as mutagenic index at 16 umol/plate in presence of S9 liver extract; format: toxicity, organism-based, Liver S9 fraction; settings: salmonella enterica subsp. enterica serovar typhimurium
# Salmonella typhimurium [13] = assay: Genotoxicity in Salmonella typhimurium TA102 assessed as mutagenic index at 2 umol/plate in presence of S9 liver extract; format: toxicity, organism-based, Liver S9 fraction; settings: salmonella enterica subsp. enterica serovar typhimurium
# Salmonella typhimurium [14] = assay: Genotoxicity in Salmonella typhimurium TA102 assessed as mutagenic index at 8 umol/plate; format: toxicity, organism-based; settings: salmonella enterica subsp. enterica serovar typhimurium
# Salmonella typhimurium [15] = assay: Genotoxicity in Salmonella typhimurium TA102 assessed as mutagenic index at 16 umol/plate; format: toxicity, organism-based; settings: salmonella enterica subsp. enterica serovar typhimurium
# Salmonella typhimurium [16] = assay: Genotoxicity in Salmonella typhimurium TA100 assessed as mutagenic index at 8 umol/plate in presence of S9 liver extract; format: toxicity, organism-based, Liver S9 fraction; settings: salmonella enterica subsp. enterica serovar typhimurium
# Salmonella typhimurium [17] = assay: Genotoxicity in Salmonella typhimurium TA102 assessed as mutagenic index at 4 umol/plate in presence of S9 liver extract; format: toxicity, organism-based, Liver S9 fraction; settings: salmonella enterica subsp. enterica serovar typhimurium
# Salmonella typhimurium [18] = assay: Genotoxicity in Salmonella typhimurium TA100 assessed as mutagenic index at 2 umol/plate; format: toxicity, organism-based; settings: salmonella enterica subsp. enterica serovar typhimurium
# Salmonella typhimurium [19] = assay: Genotoxicity in Salmonella typhimurium TA102 assessed as mutagenic index at 16 umol/plate in presence of S9 liver extract; format: toxicity, organism-based, Liver S9 fraction; settings: salmonella enterica subsp. enterica serovar typhimurium
# Salmonella typhimurium [20] = assay: Genotoxicity in Salmonella typhimurium TA100 assessed as mutagenic index at 4 umol/plate; format: toxicity, organism-based; settings: salmonella enterica subsp. enterica serovar typhimurium
# Salmonella typhimurium [21] = assay: Genotoxicity in Salmonella typhimurium TA100 assessed as mutagenic index at 16 umol/plate; format: toxicity, organism-based; settings: salmonella enterica subsp. enterica serovar typhimurium
# Salmonella typhimurium [22] = assay: Genotoxicity in Salmonella typhimurium TA100 assessed as mutagenic index at 32 umol/plate in presence of S9 liver extract; format: toxicity, organism-based, Liver S9 fraction; settings: salmonella enterica subsp. enterica serovar typhimurium
# Salmonella typhimurium [23] = assay: Genotoxicity in Salmonella typhimurium TA100 assessed as mutagenic index at 2 umol/plate in presence of S9 liver extract; format: toxicity, organism-based, Liver S9 fraction; settings: salmonella enterica subsp. enterica serovar typhimurium
# Salmonella typhimurium [24] = assay: Genotoxicity in Salmonella typhimurium TA102 assessed as mutagenic index at 8 umol/plate in presence of S9 liver extract; format: toxicity, organism-based, Liver S9 fraction; settings: salmonella enterica subsp. enterica serovar typhimurium
# Salmonella typhimurium [25] = assay: Genotoxicity in Salmonella typhimurium TA102 assessed as mutagenic index at 32 umol/plate; format: toxicity, organism-based; settings: salmonella enterica subsp. enterica serovar typhimurium
# Salmonella typhimurium [26] = assay: Genotoxicity in Salmonella typhimurium TA102 at 3 ug/plate assessed as number of revertants per plate (reference value: 301 +/- 5.2 no unit); format: toxicity, organism-based; settings: salmonella enterica subsp. enterica serovar typhimurium
compound,measurement,setting,value
Cc1cc(C)nc(NS(=O)(=O)c2ccc(N3C(=O)c4ccccc4C3=O)cc2)n1,viability,[1],> 90%
same,inhibition,L929 [2],Dose-dependent effect
same,inhibition (INH),Mus musculus,27.37%
same,inhibition at 125 µM,L929 [3],81.3%
same,inhibition at 15.625 µM,L929 [4],53.9%
Nc1ccc2cc3ccccc3cc2c1 [2-AMINOANTHRACENE],Activity,Salmonella typhimurium [5],2540
N=C(N)NS(=O)(=O)c1ccc(N2C(=O)c3ccccc3C2=O)cc1,viability,[1],> 90%
same,inhibition,L929 [2],Dose-dependent effect
same,inhibition (INH),Mus musculus,29.63%
same,inhibition at 125 µM,L929 [3],7.24%
same,inhibition at 15.625 µM,L929 [4],0%
O=C1CCC(N2C(=O)c3ccccc3C2=O)C(=O)N1 (stereo not drawn) [THALIDOMIDE],inhibition (INH),Mus musculus,42.2%
same,inhibition at 125 µM,L929 [3],42.8%
same,inhibition at 15.625 µM,L929 [4],35.4%
same,Activity,Mycobacterium leprae,4600000
COc1cnc(NS(=O)(=O)c2ccc(N3C(=O)c4ccccc4C3=O)cc2)nc1,viability,[1],> 90%
same,inhibition,L929 [2],Dose-dependent effect
same,inhibition (INH),Mus musculus,27.57%
same,inhibition at 125 µM,L929 [3],80.8%
same,inhibition at 15.625 µM,L929 [4],73.5%
Cc1c(N(C)CS(=O)(=O)O)c(=O)n(-c2ccccc2)n1C [METAMIZOLE],inhibition (INH),Mus musculus,33.5%
Cc1ccnc(NS(=O)(=O)c2ccc(N3C(=O)c4ccccc4C3=O)cc2)n1,Activity,Salmonella typhimurium [6],1.38
same,Activity,Salmonella typhimurium [7],1.21
same,Activity,Salmonella typhimurium [8],1.08
same,Activity,Salmonella typhimurium [9],1.59
same,viability,[1],> 90%
same,Activity,Salmonella typhimurium [10],1.22
same,Activity,Salmonella typhimurium [11],1.33
same,inhibition,L929 [2],Dose-dependent effect
same,Activity,Salmonella typhimurium [12],1.64
same,Activity,Salmonella typhimurium [13],1.07
same,Activity,Salmonella typhimurium [14],1.26
same,Activity,Salmonella typhimurium [15],1.36
same,Activity,Salmonella typhimurium [16],1.33
same,inhibition (INH),Mus musculus,34.15%
same,Activity,Salmonella typhimurium [17],1.17
same,Activity,Salmonella typhimurium [18],1.07
same,Activity,Salmonella typhimurium [19],1.31
same,Activity,Salmonella typhimurium [20],1.19
same,inhibition at 125 µM,L929 [3],87.8%
same,Activity,Salmonella typhimurium [21],1.61
same,inhibition at 15.625 µM,L929 [4],86.3%
same,Activity,Mycobacterium leprae,2500000
same,Activity,Salmonella typhimurium [22],1.59
same,Activity,Salmonella typhimurium [23],1.08
same,Activity,Salmonella typhimurium [24],1.24
same,Activity,Salmonella typhimurium [25],1.4
Cc1cc(NS(=O)(=O)c2ccc(N3C(=O)c4ccccc4C3=O)cc2)no1,viability,[1],> 90%
same,inhibition,L929 [2],Dose-dependent effect
same,inhibition (INH),Mus musculus,17.9%
same,inhibition at 125 µM,L929 [3],34.1%
same,inhibition at 15.625 µM,L929 [4],16.2%
O=C1c2ccccc2C(=O)N1c1ccc(S(=O)(=O)Nc2ncccn2)cc1,viability,[1],> 90%
same,inhibition,L929 [2],Dose-dependent effect
same,inhibition (INH),Mus musculus,39.1%
same,inhibition at 125 µM,L929 [3],79.3%
same,inhibition at 15.625 µM,L929 [4],33.7%
Nc1ccc(NS(=O)(=O)c2ccc(N3C(=O)c4ccccc4C3=O)cc2)cc1,viability,[1],> 90%
same,inhibition,L929 [2],Dose-dependent effect
same,inhibition (INH),Mus musculus,35.2%
same,inhibition at 125 µM,L929 [3],40.6%
same,inhibition at 15.625 µM,L929 [4],28.8%
O=C1c2ccccc2C(=O)N1c1ccc(S(=O)(=O)Nc2ccccn2)cc1,viability,[1],> 90%
same,inhibition,L929 [2],Dose-dependent effect
same,inhibition (INH),Mus musculus,49.8%
same,inhibition at 125 µM,L929 [3],66.6%
same,inhibition at 15.625 µM,L929 [4],26.5%
NS(=O)(=O)c1ccc(N2C(=O)c3ccccc3C2=O)cc1,viability,[1],> 90%
same,inhibition,L929 [2],Dose-dependent effect
same,inhibition (INH),Mus musculus,26.75%
same,inhibition at 125 µM,L929 [3],70.7%
same,inhibition at 15.625 µM,L929 [4],53%
COc1cccc2c1C(=O)c1c(O)c3c(c(O)c1C2=O)C[C@@](O)(C(C)=O)C[C@@H]3O[C@H]1C[C@H](N)[C@H](O)[C@H](C)O1 [DAUNORUBICIN],Activity,Salmonella typhimurium [26],902
